A selection: hits, their analogues and other compounds. The true share with any hit is near 2.3%.
TRPC4 act: opens the mouse TRPC4 cation channel; AID 2237; 310,000 tested, 0.49% active; B-score at 10 µM; Q9QUQ5; HEK293 TRPC4beta/mu-opioid, Fluo4 calcium fluorescence; active compounds read high;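 active = B-score above 5 SD of library B-scores, and initial fluorescence ratio not above library mean plus 5 SD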;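 also: positive B-score marks a calcium rise read as TRPC4 activation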
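Assay system: HEK293 cells stably co-expressing mouse TRPC4beta and mu-opioid receptor / Timing: Fluo4 dye loading 45 min at room temperature, 110 s recording / Signal: Fluo4 calcium-sensitive dye fluorescence, kinetic, 1 Hz baseline / Read-out: integrated baseline-normalised fluorescence ratio, converted to per-well B score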
TRPC4 potent: allosterically enhances the mouse TRPC4 cation channel; 310,000 tested, 0.42% active; B-score at 10 µM; HEK293 TRPC4beta/mu-opioid, DAMGO EC20, Fluo-4 Ca2+ flux; active compounds read high; Q9QUQ5;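 active = B-score of calcium response area above 5 SD of library B-scores, with initial fluorescence ratio within 5 SD of library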
TRPC6 act: activators of mouse TRPC6 channel; Q61143; HEK293-TRPC6 membrane potential dye fluorescence; active compounds read high; B-score at 10 µM; AID 2550; 310,000 tested, 0.13% active;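 active = B-score of the integrated fluorescence ratio above library mean plus 3 SD, and starting fluorescence ratio within library mean plus 5 SD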;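 also: higher score means more depolarization so channel activation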
Target sequence (Q61143 whole entry, looked up): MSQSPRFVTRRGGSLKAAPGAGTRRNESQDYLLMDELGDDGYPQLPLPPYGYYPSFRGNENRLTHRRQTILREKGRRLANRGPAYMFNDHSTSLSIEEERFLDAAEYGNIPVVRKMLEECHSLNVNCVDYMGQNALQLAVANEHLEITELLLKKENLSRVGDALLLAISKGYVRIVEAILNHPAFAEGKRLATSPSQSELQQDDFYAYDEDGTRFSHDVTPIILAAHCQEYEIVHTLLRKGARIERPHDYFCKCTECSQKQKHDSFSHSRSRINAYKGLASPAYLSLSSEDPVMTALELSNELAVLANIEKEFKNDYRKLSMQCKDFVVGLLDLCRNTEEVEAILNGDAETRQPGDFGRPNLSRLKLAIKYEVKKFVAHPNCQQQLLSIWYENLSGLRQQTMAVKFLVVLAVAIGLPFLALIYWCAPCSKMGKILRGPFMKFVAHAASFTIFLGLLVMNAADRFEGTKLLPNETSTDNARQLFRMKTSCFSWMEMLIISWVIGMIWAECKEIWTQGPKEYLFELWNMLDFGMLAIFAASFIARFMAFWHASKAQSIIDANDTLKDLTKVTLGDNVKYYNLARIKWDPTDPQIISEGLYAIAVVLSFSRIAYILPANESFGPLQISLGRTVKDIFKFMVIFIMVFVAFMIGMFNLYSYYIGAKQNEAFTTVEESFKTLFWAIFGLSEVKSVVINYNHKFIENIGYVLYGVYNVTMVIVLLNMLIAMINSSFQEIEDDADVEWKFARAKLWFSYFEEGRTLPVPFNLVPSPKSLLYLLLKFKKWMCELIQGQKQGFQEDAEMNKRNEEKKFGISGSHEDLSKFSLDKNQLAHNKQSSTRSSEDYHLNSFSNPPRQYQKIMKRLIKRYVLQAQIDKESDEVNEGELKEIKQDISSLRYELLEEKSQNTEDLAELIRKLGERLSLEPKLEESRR
CR mimetic SO: yeast age-related superoxide inhibition as caloric restriction mimetic | S. cerevisiae aged cells, superoxide DHE fluorescence; active compounds read low | superoxide response (% of plate mean), % at 10 µM | 330,000 tested, 0.18% active;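 active = superoxide response under a set limit, about three screen SD below normal, cut at about 65% in these data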;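 also: yeast aged for seven days with compound at 30 °C before DHE staining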
TRPC6 inhibitor: inhibitors of mouse TRPC6 channel. HEK293-TRPC6, membrane potential dye, ACh-evoked depolarization; active compounds read low. 310,000 tested, 1.1% active. B-score at 10 µM;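 active = B-score under library mean minus 3 SD, initial fluorescence not abnormally high, positive integrated signal ratio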;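 also: B-score derived from integrated fluorescence ratio over the kinetic read; more negative B-score means stronger inhibition of depolarization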
TRPC4 block: inhibitors of mouse TRPC4 channel. Q9QUQ5. HEK293 TRPC4beta/mu-opioid, DAMGO-evoked Fluo4 calcium flux; active compounds read low. B-score at 10 µM. 300,000 tested, 0.39% active. AID 2247;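 active = B-score over 3 SD under the library average, no early fluorescence shift, positive overall ratio signal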
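test system = HEK293 cells with stable TRPC4beta plus mu-opioid receptor expression | detection = Fluo4 Ca2+ flux fluorescence | read-out = integrated fluorescence ratio relative to baseline, converted to per-well B score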
TRPC4 spec 2: second selectivity test of TRPC6 inhibitors: effect on mouse TRPC4 | shares compounds with TRPC6 inhibitor | AID 2776 | HEK293 TRPC4/MOR, membrane potential dye fluorescence; channel activated by saturating DAMGO dose | 920 tested, 42% active | inhibition, % at 10 µM;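 active = compounds whose fluorescence signal differed from control wells by over 3 SD, either direction, in both duplicate plates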
TRPC4 spec: mouse TRPC4 off-target activity of TRPC6 inhibitors; shares compounds with TRPC6 inhibitor; activity change, negative = inhibition, % at 10 µM; AID 2777; HEK293 TRPC4/mu-opioid, membrane potential fluorescence; 920 tested, 61% active;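 active = rise or fall in signal beyond 3 SD of buffer-only wells in both replicate plates, either sign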;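 also: integrated kinetic ratio of fluorescence range over baseline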
HEK293 MPD ctr 2-1: second counter-screen for TRPC6 inhibitors: parental HEK293 cells; shares compounds with TRPC6 inhibitor; parental HEK293 membrane potential dye fluorescence; maximal acetylcholine challenge after compound addition; signal change vs control, % at 10 µM; 920 tested, 31% active;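 active = membrane potential signal moving either way by over 3 SD of the maximum-effect control, in both duplicate plates, meaning non-specific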
HEK293 MPD ctr-1: checks TRPC6 inhibitor effects in parental HEK293 cells. shares compounds with TRPC6 inhibitor. parental HEK293 membrane potential dye fluorescence. membrane potential signal change, % at 10 µM. 920 tested, 60% active;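 active = membrane potential signal shifting up or down by more than 3 SD of buffer-only wells, on both duplicate plates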
HEK293 MPD ctr-2: counter-screen for TRPC6 modulators: effect in parental HEK293 cells; membrane potential signal change, % at 10 µM; membrane potential dye fluorescence; shares compounds with TRPC6 inhibitor; 2,400 tested, 51% active;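 active = membrane potential signal moves up or down beyond 5 SD from buffer-only wells, on both duplicate plates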
HEK293 MPD ctr 2-2: second check of TRPC6 modulator effects in parental HEK293 cells; shares compounds with TRPC6 inhibitor; membrane potential dye fluorescence; after compound, maximal acetylcholine stimulation; inhibition, % at 10 µM; 2,400 tested, 14% active;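 active = membrane potential signal drops by more than 5 SD from the mean control signal, in both duplicate plates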
TRPC4 ctr mod: selectivity of TRPC6 modulators against mouse TRPC4; 2,400 tested, 69% active; shares compounds with TRPC6 inhibitor; HEK293 TRPC4/mu-opioid, membrane potential fluorescence; percent change from control (negative = decrease, positive = increase), % at 10 µM;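 active = membrane potential signal moved up or down beyond 5 SD of buffer control wells, in both duplicate plates, actives on both sides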
TRPC4 ctr inh 2: second selectivity test of TRPC6 modulators against mouse TRPC4. shares compounds with TRPC6 inhibitor. 2,400 tested, 55% active. HEK293 TRPC4/mu-opioid, membrane potential dye fluorescence; stimulated with maximal-effect DAMGO. AID 488928. inhibition, % at 10 µM;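 active = drop in membrane potential signal beyond 5 SD of the control wells in both duplicate plates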;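 also: TRPC4 counter screen for TRPC6 hits run under conditions tuned for TRPC6 not TRPC4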
TRPC6 inh conf: confirmation of mouse TRPC6 inhibitors; 3,300 tested, 43% active; shares compounds with TRPC6 inhibitor; HEK293-TRPC6, membrane potential dye, ACh-evoked depolarization; inhibition, % at 10 µM;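 active = fluorescence ratio falls more than 5 SD below the full-stimulation control mean, in both duplicate runs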;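 also: integrated fluorescence ratio of peak minus minimum over baseline after agonist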
TRPC6 act confirm: mouse TRPC6 activator confirmation; shares compounds with TRPC6 inhibitor; HEK293-TRPC6 membrane potential dye fluorescence, FDSS; activation, % at 10 µM; 2,800 tested, 11% active; AID 488961;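 active = ratio signal rise beyond 5 SD above unstimulated control wells' mean, seen in both duplicate runs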
A number is an active result; . = inactive; / = no result given.

SMILES	TRPC4 act	TRPC4 potent	TRPC6 act	CR mimetic SO	TRPC6 inhibitor	TRPC4 block	HEK293 MPD ctr-2	HEK293 MPD ctr 2-2	TRPC4 ctr mod	TRPC4 ctr inh 2	TRPC6 inh conf	TRPC6 act confirm	others
O=C(Nc1ccccc1F)c1ccn[nH]1	.	.	.	.	.	.	/	/	/	/	/	/
CCCN(CCC)CCCNc1ccc2nnc(-c3ccc(F)cc3)n2n1	94	.	.	.	-5.1	.	-190%	.	-17%	36%	.	.
CCSc1nnc(-c2ccccc2N)c(=O)[nH]1	.	.	.	.	.	.	/	/	/	/	/	/
CCOC(=O)c1ccc2ncc(C(=O)OCC)c(NCCCN3CCOCC3)c2c1	.	.	.	.	-6.8	.	/	/	/	/	.	.	TRPC4 spec 2=.;TRPC4 spec=-16%;HEK293 MPD ctr 2-1=.;HEK293 MPD ctr-1=-251%
CN(c1cccc(NS(=O)(=O)c2cccs2)c1)S(C)(=O)=O	.	.	.	.	-6.1	.	.	.	.	.	.	.
O=C(CCn1c(=O)[nH]c2ccsc2c1=O)N1CCN(c2cccc(Cl)c2)CC1	.	.	15	.	-13	.	.	.	.	.	56%	94%
C=CCNS(=O)(=O)c1ccc(C(=O)OCc2cc(=O)oc3cc(OC)ccc23)cc1	.	.	.	.	.	.	/	/	/	/	/	/
OC(c1nc2ccccc2[nH]1)C(O)c1nc2ccccc2[nH]1 (stereo not given)	.	.	.	.	.	.	/	/	/	/	/	/
CC[N+](C)(CC)CCOC(=O)C(O)(c1ccccc1)C1CCCCC1 (stereo not given)	.	.	.	.	-8.93	.	/	/	/	/	83.0%	.	TRPC4 spec 2=.;TRPC4 spec=.;HEK293 MPD ctr 2-1=-33.0%;HEK293 MPD ctr-1=.
O=C(c1ccccc1)N1CCN(S(=O)(=O)c2ccccc2)CC1	.	.	.	.	.	.	/	/	/	/	/	/
CCn1cnc2cc(NCc3ccncc3)ccc21	.	.	.	.	.	.	/	/	/	/	/	/
CC(C)OP(=O)(OC(C)C)C(NC(=O)c1cccc([N+](=O)[O-])c1)C(N)=O (stereo not given)	.	.	.	.	.	.	/	/	/	/	/	/
CC(C)c1ccc(S(=O)(=O)N2CCN(C(=O)c3cccc(F)c3)CC2)cc1	.	.	17	.	.	.	.	.	20%	.	/	186%
O=C(CNCCC1=CCCCC1)Nc1ccc(N2CCCCCC2)cc1	.	.	.	.	-7.23	.	/	/	/	/	.	.	TRPC4 spec 2=70.0%;TRPC4 spec=-11.9%;HEK293 MPD ctr 2-1=.;HEK293 MPD ctr-1=-152.0%
CCCCN(C)C1=Nc2cccc3cccc1c23	.	.	.	.	-7.5	.	-194%	.	-42%	69%	56%	.
Cc1c(Br)c([N+](=O)[O-])nn1C(C)C(=O)N1CCc2ccccc2C1 (stereo not given)	.	.	.	.	-5.98	.	.	93.0%	19.0%	.	80.0%	.
Cn1c(-c2ccc3c(c2)OCO3)cnc1NCc1ccccc1	.	.	.	.	-5.8	.	.	.	.	55.5%	36.5%	.
O=C(NCCN1CCCC1)c1ccc2c(c1)N(Cc1cccc(Cl)c1)C(=O)c1ccccc1S2(=O)=O	.	.	.	.	.	.	/	/	/	/	/	/
CN1CCC(OC(=O)c2cccc(Br)c2)CC1	.	.	.	.	.	.	/	/	/	/	/	/
COc1cc(C(=O)N2C(=O)CCC2=O)cc(OC)c1OC	.	.	.	.	.	.	/	/	/	/	/	/
CCOc1cc(/C=N/NC(=O)c2ccccn2)ccc1OC(=O)c1ccc(F)cc1	.	.	.	.	-5.33	.	.	.	.	.	.	.
COc1ccc(C(C(=O)NCCC(C)C)N(CCN2CCOCC2)C(=O)Cn2nnc3ccccc32)c(OC)c1 (stereo not given)	.	.	28	.	.	.	484%	.	86%	.	.	298%
COc1ccccc1CNC(=O)COc1ccc(Br)c(C)c1	.	.	.	.	.	.	/	/	/	/	/	/
CSc1ccc(C2Nc3cccc4cccc(c34)N2)cc1	.	.	.	.	-6.97	.	/	/	/	/	.	.	TRPC4 spec 2=.;TRPC4 spec=-10.8%;HEK293 MPD ctr 2-1=.;HEK293 MPD ctr-1=-138.5%
Cc1cc(Nc2ccc([N+](=O)[O-])cc2)c2ccccc2n1	.	.	.	.	.	.	/	/	/	/	/	/
SMILES	TRPC4 act	TRPC4 potent	TRPC6 act	CR mimetic SO	TRPC6 inhibitor	TRPC4 block	HEK293 MPD ctr-2	HEK293 MPD ctr 2-2	TRPC4 ctr mod	TRPC4 ctr inh 2	TRPC6 inh conf	TRPC6 act confirm	others
Cc1c(OC(C)C(=O)N2C[C@H]3C[C@@H](C2)c2cccc(=O)n2C3)ccc2c3c(c(=O)oc12)CCC3 (stereo not given in full)	.	.	.	.	-5	.	96%	.	12%	.	.	/
COc1ccccc1CNC(=O)CCNS(=O)(=O)c1cccc2nonc12	.	.	.	.	.	.	/	/	/	/	/	/
Cc1ccc(-c2nc3ncccn3c2NC2CCCC2)o1	.	.	.	.	.	.	/	/	/	/	/	/
Cc1ccc(NC(=O)C(C)OC(=O)Cn2[nH]c(=O)c3ccccc3c2=O)cc1 (stereo not given)	.	.	.	.	.	.	/	/	/	/	/	/
COc1cc(NC(=S)N2CCN(c3ccccn3)CC2)c(OC)cc1Cl	.	.	.	.	.	.	/	/	/	/	/	/
COc1ccc(-n2nc(C(=O)c3cccs3)cc(-c3nc4ccccc4[nH]3)c2=N)cc1	.	.	.	.	-9.7	.	/	/	/	/	61%	.	TRPC4 spec 2=46%;TRPC4 spec=-22%;HEK293 MPD ctr 2-1=37%;HEK293 MPD ctr-1=-238%
CCOc1ccc(Nc2cc(C)nc3c(C)cccc23)cc1	.	.	.	.	-5.5	.	-86%	.	-22%	52%	43%	.
Cc1cc(Nc2cccc([N+](=O)[O-])c2)c2cccc(C)c2n1	.	.	.	.	-6.8	.	/	/	/	/	.	.	TRPC4 spec 2=62%;TRPC4 spec=-24%;HEK293 MPD ctr 2-1=43%;HEK293 MPD ctr-1=-444%
